From ChEMBL document CHEMBL1125322, “Stabilization of the N-terminal residues of luteinizing hormone-releasing hormone agonists and the effect on pharmacokinetics” (J Med Chem, 1992) come the findings set out here.

Molecules are shown by their SMILES. Square brackets hold non-standard residues; d marks the D form. Peptide text beside a SMILES is read from it. 1Nal = N[C@@H](Cc1cccc2ccccc12)C(=O)O; NMeF = CN[C@@H](Cc1ccccc1)C(=O)O; pGlu = O=C1CC[C@@H](C(=O)O)N1; NMeS = CN[C@@H](CO)C(=O)O Some results are limits rather than exact numbers.

A short description of data set [1]: Compound was tested in vivo for clearance after iv administration in the rat. It is filed as ADME, organism-based. The method in brief:
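Rats received each compound as an iv bolus. Serum levels were measured by RIA using an antibody recognizing the C-terminal Leu-Arg-ProNHEt; one analogue was measured with an anti-[D-Lys6]LHRH antibody instead. Whole-body clearance was calculated as dose divided by the area under the concentration–time curve and expressed in mL/min per kg.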

The nature of data set [2]: Compound was tested in vitro for lumenal concentration in the rat jejunal sac to decrease by 50%. It is filed as ADME. The method in brief: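 Peptides were incubated at 37 °C inside short closed segments of rat jejunum in oxygenated Ringer's buffer, pH 6.8. At set times, segments were removed from the bath and the lumenal contents were assayed for peptide by HPLC. T1/2 is the time, in min, for the lumenal concentration to fall by 50%.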

The nature of data set [3]: Compound was tested in vitro for chymotrypsin degradation. It is filed as ADME. The method in brief: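 Each peptide was mixed with chymotrypsin in 30 mM sodium phosphate/100 mM NaCl, pH 6.9 (enzyme at 5 µg/mL in the buffer before mixing, prewarmed to 37 °C) and incubated at 37 °C. Aliquots were taken at set intervals from 0.083 min up to 60 min and quenched in 3:7 acetonitrile/water. Degradation was followed chromatographically, and the half-life is given in min.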

By clearance is commonly meant the rate of elimination divided by the concentration. A lower clearance goes with a low capacity for elimination. One may read the half-life as the time in which the quantity being followed falls by half. Compound `CCNC(=O)[C@@H]1CCCN1C(=O)[C@H](CCCN=C(N)N)NC(=O)[C@H](CC(C)C)NC(=O)[C@@H](CC(C)C)NC(=O)[C@H](Cc1ccc(O)cc1)NC(=O)[C@H](CO)NC(=O)[C@H](Cc1c[nH]c2ccccc12)NC(=O)[C@H](Cc1c[nH]cn1)NC(=O)CN(C)C(C)=O` displayed a clearance in data set [1] of 24 mL/min/kg. Moreover, the half-life in data set [2] was 60 min; in data set [3], 1 min.

Consider `CCNC(=O)[C@@H]1CCCN1C(=O)[C@H](CCCNC(=N)N)NC(=O)[C@H](CC(C)C)NC(=O)[C@@H](CC(C)C)NC(=O)[C@H](Cc1ccc(O)cc1)NC(=O)[C@H](CO)NC(=O)[C@H](Cc1c[nH]c2ccccc12)NC(=O)[C@H](Cc1c[nH]cn1)NC(=O)[C@@H]1CCC(=O)N1`, for which, in data set [2], the half-life came out at 4 min.

With `CCNC(=O)[C@@H]1CCCN1C(=O)[C@H](CCCN=C(N)N)NC(=O)[C@H](CC(C)C)NC(=O)[C@@H](Cc1c[nH]c2ccccc12)NC(=O)[C@H](Cc1ccc(O)cc1)NC(=O)[C@H](CO)N(C)C(=O)[C@H](Cc1c[nH]c2ccccc12)NC(=O)[C@H](Cc1cnc[nH]1)NC(=O)[C@@H]1CCC(=O)N1`, in data set [2], the half-life was 39.1 min.

Regarding `CCNC(=O)[C@@H]1CCCN1C(=O)[C@H](CCCN=C(N)N)NC(=O)[C@H](CC(C)C)NC(=O)[C@@H](CC(C)C)NC(=O)[C@H](Cc1ccc(O)cc1)NC(=O)[C@H](CO)NC(=O)[C@H](Cc1ccc(Cl)cc1)NC(=O)[C@H](Cc1c[nH]cn1)NC(=O)[C@@H]1CCC(=O)N1`, the clearance in data set [1] was 7.6 mL/min/kg. The same compound yielded a half-life in data set [2] of 4.4 min.

In data set [1], `CCNC(=O)[C@@H]1CCCN1C(=O)[C@H](CCCN=C(N)N)NC(=O)[C@H](CC(C)C)NC(=O)[C@@H](CC(C)C)NC(=O)[C@H](Cc1ccc(O)cc1)NC(=O)[C@H](CO)NC(=O)[C@H](Cc1ccc(OC)cc1)NC(=O)[C@H](Cc1c[nH]cn1)NC(=O)[C@@H]1CCC(=O)N1` came in with a clearance of 13.3 mL/min/kg. Also, in data set [2], the half-life worked out at 14.9 min.

In turn, `CCNC(=O)[C@@H]1CCCN1C(=O)[C@H](CCCN=C(N)N)NC(=O)[C@H](CC(C)C)NC(=O)[C@@H](Cc1c[nH]c2ccccc12)NC(=O)[C@H](Cc1ccc(O)cc1)NC(=O)[C@H](CO)N(C)C(=O)[C@H](Cc1c[nH]c2ccccc12)NC(=O)[C@H](Cc1c[nH]cn1)NC(=O)CN(C)C(C)=O` displayed a clearance in data set [1] of 28.3 mL/min/kg. Further, the half-life is 55 min in data set [2] and more than 60 min in data set [3].

`CCNC(=O)[C@@H]1CCCN1C(=O)[C@H](CCCN=C(N)N)NC(=O)[C@H](CC(C)C)NC(=O)[C@@H](CC(C)C)NC(=O)[C@H](Cc1ccc(O)cc1)NC(=O)[C@H](CO)NC(=O)[C@H](Cc1c[nH]c2ccccc12)NC(=O)[C@H](Cc1ccccc1)NC(=O)[C@@H]1CCC(=O)N1` ([pGlu]FWSY[dL]LRP-NHEt) displayed a half-life in data set [2] of 2.2 min.

As to `CCNC(=O)[C@@H]1CCCN1C(=O)[C@H](CCCN=C(N)N)NC(=O)[C@H](CC(C)C)NC(=O)[C@@H](Cc1c[nH]c2ccccc12)NC(=O)[C@H](Cc1ccc(O)cc1)NC(=O)[C@H](CO)NC(=O)[C@H](Cc1c[nH]c2ccccc12)NC(=O)[C@H](Cc1ccccc1)NC(=O)[C@@H]1CCC(=O)N1` ([pGlu]FWSY[dW]LRP-NHEt), the half-life in data set [2] stood at 10.8 min.

`CCNC(=O)[C@@H]1CCCN1C(=O)[C@H](CCCN=C(N)N)NC(=O)[C@H](CC(C)C)NC(=O)[C@@H](CC(C)C)NC(=O)[C@H](Cc1ccc(O)cc1)NC(=O)[C@H](CO)N(C)C(=O)[C@H](Cc1c[nH]c2ccccc12)NC(=O)[C@H](Cc1c[nH]cn1)NC(=O)[C@@H]1CCC(=O)N1` ([pGlu]HW[NMeS]Y[dL]LRP-NHEt) returned a half-life in data set [2] of more than 90 min.

With `CCNC(=O)[C@@H]1CCCN1C(=O)[C@H](CCCN=C(N)N)NC(=O)[C@H](CC(C)C)NC(=O)[C@@H](CC(C)C)NC(=O)[C@H](Cc1ccc(O)cc1)NC(=O)[C@H](CO)NC(=O)[C@H](Cc1cccc2ccccc12)NC(=O)[C@H](Cc1c[nH]cn1)NC(=O)[C@@H]1CCC(=O)N1` ([pGlu]H[1Nal]SY[dL]LRP-NHEt), in data set [2], the half-life is 25 min.

As for `CCNC(=O)[C@@H]1CCCN1C(=O)[C@H](CCCN=C(N)N)NC(=O)[C@H](CC(C)C)NC(=O)[C@@H](Cc1c[nH]c2ccccc12)NC(=O)[C@H](Cc1ccc(O)cc1)NC(=O)[C@H](CO)NC(=O)[C@H](Cc1c[nH]c2ccccc12)NC(=O)[C@H](Cc1ccccc1)N(C)C(=O)[C@@H]1CCC(=O)N1` ([pGlu][NMeF]WSY[dW]LRP-NHEt), in data set [1], the clearance worked out at 44.4 mL/min/kg. Further, the half-life in data set [2] was determined as 44.4 min.
